In ChEMBL document CHEMBL2146415, “Antibacterial activities of Groebke-Blackburn-Bienaymé-derived imidazo[1,2-a]pyridin-3-amines” (Bioorg Med Chem, 2012) one finds Stability, Activity and MIC data, which are given here for four compounds.

Data set [1] in a line: Chemical stability in aqueous solution of the compound assessed as N-dealkylated compound formation after 2 weeks by LC-MS analysis. Type of data set: physicochemical. Particulars: buffer, 336 h.
Data set [2] addresses T1, Toll-like receptor 7 (Homo sapiens) (UniProt Q9NYK1).
T1 sequence (whole entry): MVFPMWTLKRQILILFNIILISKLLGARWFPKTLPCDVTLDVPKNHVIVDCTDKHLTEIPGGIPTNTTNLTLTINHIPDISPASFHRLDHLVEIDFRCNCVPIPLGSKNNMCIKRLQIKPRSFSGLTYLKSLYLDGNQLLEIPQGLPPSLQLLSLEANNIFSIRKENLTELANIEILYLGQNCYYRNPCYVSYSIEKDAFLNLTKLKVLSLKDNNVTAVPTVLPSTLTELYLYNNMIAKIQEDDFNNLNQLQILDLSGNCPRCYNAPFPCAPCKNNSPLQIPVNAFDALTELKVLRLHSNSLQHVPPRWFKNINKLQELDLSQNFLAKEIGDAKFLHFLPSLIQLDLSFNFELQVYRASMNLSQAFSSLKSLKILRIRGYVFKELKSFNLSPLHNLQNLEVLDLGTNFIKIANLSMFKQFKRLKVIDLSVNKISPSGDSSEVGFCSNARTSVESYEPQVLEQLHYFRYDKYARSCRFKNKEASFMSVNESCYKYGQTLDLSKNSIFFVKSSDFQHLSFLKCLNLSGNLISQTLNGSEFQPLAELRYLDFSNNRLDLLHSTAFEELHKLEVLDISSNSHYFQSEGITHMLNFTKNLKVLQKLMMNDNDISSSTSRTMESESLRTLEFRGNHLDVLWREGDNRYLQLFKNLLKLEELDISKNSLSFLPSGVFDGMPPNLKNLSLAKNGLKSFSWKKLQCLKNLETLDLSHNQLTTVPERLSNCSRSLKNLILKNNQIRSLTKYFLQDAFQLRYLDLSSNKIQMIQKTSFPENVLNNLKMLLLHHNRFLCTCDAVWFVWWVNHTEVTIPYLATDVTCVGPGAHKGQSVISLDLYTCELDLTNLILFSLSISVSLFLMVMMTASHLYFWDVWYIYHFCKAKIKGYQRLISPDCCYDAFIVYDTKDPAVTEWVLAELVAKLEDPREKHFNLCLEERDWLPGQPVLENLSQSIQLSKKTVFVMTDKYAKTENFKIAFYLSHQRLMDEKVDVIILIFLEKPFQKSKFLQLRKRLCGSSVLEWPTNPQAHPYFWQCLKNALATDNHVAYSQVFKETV
The experiment in a line: Agonist activity at human TLR7 expressed in HEK293 cells co-transfected with NF-kappaB/sAP gene assessed as induction of NF-kappaB activation up to 250 uM by reporter gene assay. Type of data set: functional, cell-based. A general note: Reporter assays use an easily measured gene product as a stand-in for the process of interest.

The test system of data set [3] is Staphylococcus aureus. The experiment in a line: Bacteriostatic activity against methicillin resistant Staphylococcus aureus ATCC 33591 by CLSI broth microdilution method. Type of data set: functional. For orientation: In broth dilution the organism is exposed to a series of concentrations in liquid medium.
The target in data set [4] is T1, Toll-like receptor 7 (Homo sapiens). The experiment in a line: Antagonist activity at TLR7 expressed in HEK293 cells co-transfected with NF-kappaB/sAP gene assessed as inhibition of gardiquimod-induced NF-kappaB activation up to 250 uM by reporter gene assay. The class given is functional, cell-based.
Data set [5] has as its system Staphylococcus epidermidis. The experiment in a line: Bacteriostatic activity against coagulase negative Staphylococcus epidermidis ATCC 35983 by CLSI broth microdilution method. Type of data set: functional. Put shortly:
(§1)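 MIC was determined by CLSI broth microdilution in non-cation-supplemented Mueller-Hinton broth, using OD600 0.5 cultures diluted 10-fold and 2-fold compound dilutions, overnight at 37°C, A600 read-out.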

Data set [6] concerns Streptococcus pyogenes. The data set can be described thus: Bacteriostatic activity against Streptococcus pyogenes clinical isolate by CLSI broth microdilution method. The class given is functional. Put shortly: as §1
Data set [7] has as its system Staphylococcus aureus. The experiment in a line: Bacteriostatic activity against wild type Staphylococcus aureus ATCC 13709 by CLSI broth microdilution method. Type of data set: functional. Put shortly:
as §1

In data set [8] the test system is Staphylococcus aureus. The data set can be described thus: Bactericidal activity against methicillin resistant Staphylococcus aureus ATCC 33591 by broth microdilution method. The class given is functional, organism-based. Put shortly: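 MBC by microdilution subculture: 0.5 μL from each well of the parent MIC plate (MRSA ATCC 33591) diluted into 80 μL fresh Mueller-Hinton broth, incubated overnight at 37°C, absorbance read at 600 nm.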

The subject of data set [9] is Escherichia coli. The experiment in a line: Antibacterial activity against Escherichia coli ATCC 9637 in presence of 6.6 ug/mL polymyxin B […]. The class given is functional, organism-based. Put shortly:
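Broth microdilution per CLSI. Mid-log cultures in non-cation-supplemented Mueller-Hinton broth were adjusted to OD600 0.5, diluted 10-fold, and added to equal volumes of 2-fold serially diluted compound. Plates were sealed and incubated overnight at 37°C, then read at A600. MIC was the lowest concentration inhibiting growth. Reference antibiotics were run alongside.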

Values after ≈ are worked out from the molar mass of the structure shown. Active and inactive are the calls of the source. No cut-off for these calls is given here. A value given as a limit tells only on which side of the number the result lay.

Take `CN(C)CCCNc1c2ccccc2c(-c2nc3ccccn3c2NC(C)(C)CC(C)(C)C)c2ccccc12.Cl`: the Stability entry in data set [1] is listed as “Unstable”.

As for `c1ccc2c(-c3nc4ccccn4c3NC3CCCCC3)c3ccccc3cc2c1`, the result in data set [2] and in data set [4] was inactive. The MIC in data set [3] is 3.91 µg/mL (≈ 9.99 µM); in [5] it was 7.81 µg/mL (≈ 19.9 µM); in data set [6], less than 10 µg/mL; in [7] it was 3.91 µg/mL (≈ 9.99 µM).

In the case of `CC(C)(C)Nc1c(-c2c3ccccc3cc3ccccc23)nc2ccccn12`, the result in data set [8], in [2], in [4] and in [9] was inactive. Besides, the MIC in [3] was 3.91 µg/mL (≈ 10.7 µM); in data set [5], 7.81 µg/mL (≈ 21.4 µM); in data set [6] it was less than 10 µg/mL; in data set [7] it was 3.91 µg/mL (≈ 10.7 µM).

Turning to `CN(C)CCCNc1ccc2nc(-c3c4ccccc4cc4ccccc34)c(NC(C)(C)CC(C)(C)C)n2c1.Cl`, in [1], the Stability result is given as “Unstable”.

For orientation: MIC means the lowest concentration that inhibits growth of the organism. Read a high MIC as a less susceptible organism.
